One data set deals with HeLa. The experiment in a line: Cytotoxicity against human HeLa cells assessed as cell viability at 4 to 10 uM measured after 48 hrs by MTT assay. Type of data set: cell-based. Conditions: dose 4-10 µM. Put shortly:
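HeLa grown in DMEM with 10% FBS, 2 mM L-glutamine, penicillin/streptomycin, 37 °C, 5% CO2; seeded at 3 × 10^4/mL. Exposed 48 h to compound (4–100 µM in DMSO, DMSO-only control), then MTT (0.5 mg/mL final) 3 h at 37 °C, lysed in DMSO, OD 560 nm; mean ± SD of triplicates.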

The nature of data set [1]: Antioxidant activity assessed as ABTS radical scavenging activity incubated in dark for 1 min. Type of data set: functional. In short, it runs like this: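 ABTS radical cation generated from 7 mM ABTS plus 2.45 mM potassium persulfate (final), held dark at room temperature 24 h, then diluted to A734 0.700 ± 0.02. Sample added, kept dark at room temperature 1 min; drop in A734 read against a Trolox standard curve.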

A further data set has as its target Mushroom tyrosinase (Agaricus bisporus, UniProt O42713+Q00024+C7FF04+C7FF05). The experiment in a line: Inhibition of diphenolase activity of mushroom tyrosinase using L-Dopa as substrate preincubated with substrate for 10 mins followed by enzyme addition and measured after 5 mins. In short, it runs like this: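 Diphenolase assay: sample (5–300 µM) with 1.25 mM L-DOPA in 0.05 M sodium acetate pH 6.8, preincubated 10 min at 25 °C; mushroom tyrosinase (333 U/mL stock) added last. Linear A475 rise followed up to 5 min; % inhibition, IC50 interpolated from dose-response curves; three replicates. Kojic acid standard at 8–35 µM.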

Data set [2] concerns the target T1, Mushroom tyrosinase (Agaricus bisporus) (UniProt O42713+Q00024+C7FF04+C7FF05). Put plainly: Potency index, ratio of kojic acid IC50 to test compound IC50 for diphenolase activity of mushroom tyrosinase using L-Dopa as substrate preincubated with substrate for 10 mins followed by enzyme addition and measured after 5 mins.
Data set [3] addresses T1, Mushroom tyrosinase (Agaricus bisporus). The experiment in a line: Noncompetitive inhibition of diphenolase activity of mushroom tyrosinase assessed as decrease in Vmax with constant Km at 2 to 8 uM using 0.6 to 5 mM L-dopa as substrate by Lineweaver-Burk double reciprocal plot analysis. The settings on record: dose microM 2-8.

The structures appear in SMILES notation. The source made the active and inactive calls. The calls are words filed in the database; no cut-off is given here.

In the case of `O=C(CN1CCC(Cc2ccccc2)CC1)N1CCN(c2ccc(O)cc2)CC1`, the Activity result in the data set on HeLa is given as “Non-Toxic”. Moreover, in data set [1], the EC50 (commonly the concentration needed to bring the measured effect to its halfway point) stood at 18.1 µM. Moreover, the IC50 (usually the concentration at which inhibition is half-maximal) at Mushroom tyrosinase came to 3.8 µM. The Ratio IC50 in data set [2] is 5. For the same molecule, the inhibition result in data set [3] was “Active”.

In the case of `O=C(CCN1CCC(Cc2ccccc2)CC1)N1CCN(c2ccccc2)CC1`, on Mushroom tyrosinase, the IC50 was determined as 57.5 µM.

Take `O=C(CN1CCC(Cc2ccc(F)cc2)CC1)N1CCN(c2ccc(O)cc2)CC1`: at Mushroom tyrosinase, the IC50 is 4.49 µM.

`O=C(CCN1CCC(Cc2ccc(F)cc2)CC1)N1CCN(c2ccc(O)cc2)CC1` displayed an IC50 at Mushroom tyrosinase of 6.06 µM.

Regarding `O=C(CN1CCC(Cc2ccc(F)cc2)CC1)N1CCN(c2ccccc2)CC1`, at Mushroom tyrosinase, the IC50 is 9.6 µM.

Turning to `O=C(CCN1CCC(Cc2ccc(F)cc2)CC1)N1CCN(c2ccccc2)CC1`, the half-maximal inhibitory concentration (IC50) on Mushroom tyrosinase turned out to be 23.36 µM.

Molecule `O=C(CCN1CCC(Cc2ccccc2)CC1)N1CCN(c2ccc(O)cc2)CC1` showed an IC50 on Mushroom tyrosinase of 4.03 µM.

On to `Cc1c(C)c2c(c(C)c1O)CCC(C)(C(=O)O)O2` (stereo not drawn) [TROLOX], for which, in data set [1], the EC50 amounted to 13 µM.

With `O=C(CN1CCC(Cc2ccccc2)CC1)N1CCN(c2ccccc2)CC1`, the IC50 against Mushroom tyrosinase is 80.86 µM.

(Values after ChEMBL document CHEMBL4725226, “Discovery of a new potent inhibitor of mushroom tyrosinase (Agaricus bisporus) containing 4-(4-hydroxyphenyl)piperazin-1-yl moiety” (Bioorg Med Chem, 2020).)
